Source: ChEMBL document CHEMBL4346654 (Eur J Med Chem, 2019)
In brackets after ≈: the same amount, converted by molar mass.

Key:
[1] = tested on: Staphylococcus aureus; experiment: Antibacterial activity against MLS-resistant Staphylococcus aureus PU 32 expressing inducible ermA gene assessed as reduction in microbial growth by CLSI based two-fold broth dilution method; format: functional
[2] = tested on: Streptococcus pneumoniae; experiment: Antibacterial activity against erythromycin-susceptible Streptococcus pneumoniae ATCC49619 assessed as reduction in microbial growth by CLSI based two-fold broth dilution method; format: functional
[3] = tested on: Streptococcus pneumoniae; experiment: Bactericidal activity against erythromycin-susceptible Streptococcus pneumoniae ATCC49619 pretreated followed by subculture in absence of compound measured after 24 hrs; format: functional
Method in brief: (§1)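 Isolates were identified by 16S rDNA sequencing. MIC was determined by CLSI-recommended two-fold broth dilution. For MBC, samples from 1–8 fold MIC were transferred to culture medium and subcultured for 24 h without antibiotic.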

[4] = tested on: Haemophilus influenzae; experiment: Antibacterial activity against azithromycin-susceptible Haemophilus influenzae ATCC 49247 assessed as reduction in microbial growth by CLSI based two-fold broth dilution method; format: functional
[5] = tested on: Streptococcus pneumoniae; experiment: Antibacterial activity against Streptococcus pneumoniae 07P390 expressing constitutive ermB gene assessed as reduction in microbial growth by CLSI based two-fold broth dilution method; format: functional
[6] = tested on: Streptococcus pneumoniae; experiment: Antibacterial activity against penicillin-susceptible Streptococcus pneumoniae PU 09 expressing mef gene assessed as reduction in microbial growth by CLSI based two-fold broth dilution method; format: functional
[7] = tested on: Streptococcus pneumoniae; experiment: Bactericidal activity against penicillin-susceptible Streptococcus pneumoniae PU 09 expressing mef gene pretreated followed by subculture in absence of compound measured after 24 hrs; format: functional; method in brief: as §1
[8] = tested on: Streptococcus pneumoniae; experiment: Selectivity ratio of MBC to MIC for penicillin-susceptible Streptococcus pneumoniae PU 09 expressing mef gene; format: functional; method in brief: as §1
[9] = tested on: Streptococcus pneumoniae; experiment: Bactericidal activity against Streptococcus pneumoniae 07P390 expressing constitutive ermB gene pretreated followed by subculture in absence of compound measured after 24 hrs; format: functional; method in brief: as §1
[10] = tested on: Streptococcus pneumoniae; experiment: Selectivity ratio of MBC to MIC for Streptococcus pneumoniae 07P390 expressing constitutive ermB gene; format: functional; method in brief: as §1
[11] = tested on: Haemophilus influenzae; experiment: Bactericidal activity against azithromycin-susceptible Haemophilus influenzae ATCC 49247 pretreated followed by subculture in absence of compound measured after 24 hrs; format: functional; method in brief: as §1
[12] = tested on: Haemophilus influenzae; experiment: Selectivity ratio of MBC to MIC for azithromycin-susceptible Haemophilus influenzae ATCC 49247; format: functional; method in brief: as §1
[13] = tested on: Streptococcus pyogenes; experiment: Antibacterial activity against MLS-resistant Streptococcus pyogenes 01-968 expressing inducible ermB gene assessed as reduction in microbial growth by CLSI based two-fold broth dilution method; format: functional
[14] = tested on: Streptococcus pyogenes; experiment: Bactericidal activity against MLS-resistant Streptococcus pyogenes 01-968 expressing inducible ermB gene pretreated followed by subculture in absence of compound measured after 24 hrs; format: functional
Method in brief: (§2)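 MBC assay. Following MIC determination by CLSI standard two-fold broth dilution, samples at 1–8 fold MIC were transferred to fresh culture medium. They were subcultured for 24 h without antibiotic. Isolates were identified by 16S rDNA sequencing. S. aureus ATCC 29213 was used as a control strain.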

[15] = tested on: Streptococcus pyogenes; experiment: Selectivity ratio of MBC to MIC for MLS-resistant Streptococcus pyogenes 01-968 expressing inducible ermB gene; format: functional
Method in brief: (§3)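 MBC/MIC ratio. MIC was measured by CLSI standard two-fold broth dilution. MBC was measured by transferring samples at 1–8 fold MIC to culture medium and subculturing for 24 h without antibiotic. Isolates were identified by 16S rDNA sequencing.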

[16] = tested on: Staphylococcus aureus; experiment: Bactericidal activity against MLS/methicillin-resistant Staphylococcus aureus PU 32 expressing inducible ermA gene pretreated followed by subculture in absence of compound measured after 24 hrs; format: functional; method in brief: as §2
[17] = tested on: Staphylococcus aureus; experiment: Selectivity ratio of MBC to MIC for MLS/methicillin-resistant Staphylococcus aureus PU 32 expressing inducible ermA gene; format: functional; method in brief: as §3
[18] = tested on: Staphylococcus aureus; experiment: Antibacterial activity against MLS-resistant Staphylococcus aureus PU 20 expressing constitutive ermC gene assessed as reduction in microbial growth by CLSI based two-fold broth dilution method; format: functional
[19] = tested on: Staphylococcus aureus; experiment: Bactericidal activity against MLS-resistant Staphylococcus aureus PU 20 expressing constitutive ermC gene pretreated followed by subculture in absence of compound measured after 24 hrs; format: functional; method in brief: as §2
[20] = tested on: Streptococcus pyogenes; experiment: Antibacterial activity against MLS-resistant Streptococcus pyogenes 12-206 expressing constitutive ermA gene assessed as reduction in microbial growth by CLSI based two-fold broth dilution method; format: functional
[21] = tested on: Streptococcus pyogenes; experiment: Bactericidal activity against MLS-resistant Streptococcus pyogenes 12-206 expressing constitutive ermA gene pretreated followed by subculture in absence of compound measured after 24 hrs; format: functional; method in brief: as §2
[22] = tested on: Streptococcus pyogenes; experiment: Selectivity ratio of MBC to MIC for MLS-resistant Streptococcus pyogenes 12-206 expressing constitutive ermA gene; format: functional; method in brief: as §3
[23] = tested on: Streptococcus pyogenes; experiment: Antibacterial activity against Streptococcus pyogenes 12-207 expressing mef gene assessed as reduction in microbial growth by CLSI based two-fold broth dilution method; format: functional
[24] = tested on: Streptococcus pyogenes; experiment: Bactericidal activity against Streptococcus pyogenes 12-207 expressing mef gene pretreated followed by subculture in absence of compound measured after 24 hrs; format: functional; method in brief: as §1
[25] = tested on: Streptococcus pyogenes; experiment: Selectivity ratio of MBC to MIC for Streptococcus pyogenes 12-207 expressing mef gene; format: functional; method in brief: as §1
[26] = tested on: Moraxella catarrhalis; experiment: Antibacterial activity against erythromycin-susceptible Moraxella catarrhalis 13L332 assessed as reduction in microbial growth by CLSI based two-fold broth dilution method; format: functional
[27] = tested on: Moraxella catarrhalis; experiment: Bactericidal activity against erythromycin-susceptible Moraxella catarrhalis 13L332 pretreated followed by subculture in absence of compound measured after 24 hrs; format: functional; method in brief: as §1
[28] = tested on: Moraxella catarrhalis; experiment: Selectivity ratio of MBC to MIC for erythromycin-susceptible Moraxella catarrhalis 13L332; format: functional; method in brief: as §1
[29] = AUCinfinity in Sprague-Dawley rat at 20 mg/kg, po after 0.25 to 24 hrs by LC-MS/MS analysis; format: ADME, organism-based; parameters: dose 20 mg/kg, time infinity, route oral; settings: in vivo
Method in brief: (§4)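 Male SD rats were given a single 20 mg/Kg oral dose. Blood was sampled at 0.25, 0.5, 1, 2, 4, 6, 8 and 24 h and centrifuged at 2500 g for 5 min at 4 °C. Drug levels were quantified by LC-MS/MS. t1/2, Cmax, Tmax, CL, MRT and AUC were calculated from the concentration–time data.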

[30] = AUC (0 to t) in Sprague-Dawley rat at 20 mg/kg, po after 0.25 to 24 hrs by LC-MS/MS analysis; format: ADME, organism-based; parameters: time upper 24 hr, dose 20 mg/kg, time lower 0.25 hr, route oral; settings: in vivo; method in brief: as §4
[31] = Half life in Sprague-Dawley rat at 20 mg/kg, po after 0.25 to 24 hrs by LC-MS/MS analysis; format: ADME, organism-based; settings: in vivo; method in brief: as §4
[32] = MRT in Sprague-Dawley rat at 20 mg/kg, po after 0.25 to 24 hrs by LC-MS/MS analysis; format: ADME, organism-based; settings: in vivo; method in brief: as §4
[33] = Tmax in Sprague-Dawley rat at 20 mg/kg, po after 0.25 to 24 hrs by LC-MS/MS analysis; format: ADME, organism-based; settings: in vivo; method in brief: as §4
[34] = Cmax in Sprague-Dawley rat at 20 mg/kg, po after 0.25 to 24 hrs by LC-MS/MS analysis; format: ADME, organism-based; parameters: dose 20 mg/kg, route oral; settings: in vivo; method in brief: as §4
[35] = biological target: Cytochrome P450 3A4 (Homo sapiens, UniProt P08684); experiment: Inhibition of CYP3A4 in human liver microsomes assessed as reduction in metabolite formation using midazolam as substrate incubated for 10 mins in presence of NADPH by HPLC based mass spectrometric method; format: ADME
Chain of Cytochrome P450 3A4 (P08684 whole entry): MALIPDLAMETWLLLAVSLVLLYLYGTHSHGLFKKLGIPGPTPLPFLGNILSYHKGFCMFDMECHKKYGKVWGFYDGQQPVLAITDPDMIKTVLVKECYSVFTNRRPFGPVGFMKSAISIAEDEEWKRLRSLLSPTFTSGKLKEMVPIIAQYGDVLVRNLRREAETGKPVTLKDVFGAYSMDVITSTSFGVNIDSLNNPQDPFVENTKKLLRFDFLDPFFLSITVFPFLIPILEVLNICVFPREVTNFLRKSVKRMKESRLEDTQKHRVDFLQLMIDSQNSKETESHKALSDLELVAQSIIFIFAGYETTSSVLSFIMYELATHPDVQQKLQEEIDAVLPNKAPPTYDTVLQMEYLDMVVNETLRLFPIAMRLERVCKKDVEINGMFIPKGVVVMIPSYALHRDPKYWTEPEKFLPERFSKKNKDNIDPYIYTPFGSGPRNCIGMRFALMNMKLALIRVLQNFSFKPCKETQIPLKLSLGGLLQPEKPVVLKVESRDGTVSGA
Method in brief: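 Human liver microsome CYP3A4 with midazolam substrate in 0.1 M potassium phosphate buffer was prewarmed at 37 °C for 5 min. Compound and 25 mM NADPH solution (stock) were added, then incubated at 37 °C for 10 min. Ketoconazole served as the positive inhibitor. Metabolite was measured by UPLC–triple quadrupole MS as the metabolite/internal standard peak area ratio, and IC50 was derived by curve fitting.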

[36] = tested on: Rattus norvegicus; experiment: Ratio of test compound half life to telithromycin half life in Sprague-Dawley rat at 20 mg/kg, po after 0.25 to 24 hrs by LC-MS/MS analysis; format: ADME, organism-based; settings: in vivo
[37] = Ratio of test compound MRT to telithromycin MRT in Sprague-Dawley rat at 20 mg/kg, po after 0.25 to 24 hrs by LC-MS/MS analysis; format: ADME, organism-based; settings: in vivo
[38] = tested on: Rattus norvegicus; experiment: Ratio of test compound plasma clearance to telithromycin plasma clearance in Sprague-Dawley rat at 20 mg/kg, po after 0.25 to 24 hrs by LC-MS/MS analysis; format: ADME, organism-based; settings: in vivo
[39] = tested on: Rattus norvegicus; experiment: Ratio of test compound AUC to telithromycin AUC in Sprague-Dawley rat at 20 mg/kg, po after 0.25 to 24 hrs by LC-MS/MS analysis; format: ADME, organism-based; settings: in vivo
[40] = Systemic plasma clearance in Sprague-Dawley rat at 20 mg/kg, po after 0.25 to 24 hrs by LC-MS/MS analysis; format: ADME, organism-based; method in brief: as §4

CC[C@H]1OC(=O)[C@@](C)(F)C(=O)[C@H](C)[C@@H](O[C@@H]2O[C@H](C)C[C@H](N(C)C)[C@H]2O)[C@](C)(OC)C[C@@H](C)/C(=N\OC/C=C/c2ccc3c(c2)c(=O)c(C(N)=O)cn3CC)[C@H](C)[C@H]2OC(=O)O[C@@]21C
MIC [1]: 0.5 µg/mL
MIC [2]: ≤ 0.008 µg/mL
MBC [3]: ≤ 0.008 µg/mL
MIC [4]: 32 µg/mL
MIC [5]: 0.062 µg/mL
MIC [6]: 0.25 µg/mL
MBC [7]: 0.25 µg/mL (≈ 0.277 µM)
Selectivity ratio [8]: 1
MBC [9]: > 0.5 µg/mL
Selectivity ratio [10]: >8
MBC [11]: 256 µg/mL (≈ 284 µM)
Selectivity ratio [12]: 8
MIC [13]: ≤ 0.002 µg/mL
MBC [14]: > 0.016 µg/mL
Selectivity ratio [15]: >8
MBC [16]: > 4 µg/mL
Selectivity ratio [17]: >8
MIC [18]: 128 µg/mL
MBC [19]: > 256 µg/mL
MIC [20]: 0.5 µg/mL
MBC [21]: > 4 µg/mL
Selectivity ratio [22]: >8
MIC [23]: 0.062 µg/mL
MBC [24]: 0.5 µg/mL (≈ 0.555 µM)
Selectivity ratio [25]: 8
MIC [26]: 4 µg/mL
MBC [27]: > 32 µg/mL
Selectivity ratio [28]: >8
AUC [29]: 1538 ng·h/mL
AUC(0-t) [30]: 1460 ng·h/mL
half-life [31]: 3.03 h
MRT [32]: 7.42 h
Tmax [33]: 7 h
Cmax [34]: 124 ng/mL
IC50 [35]: 5.14 µM
Ratio [36]: 2.5 to 3.6
Ratio [37]: 2.3 to 2.6
Ratio [38]: 1.5
Ratio AUC [39]: 1.6

CC[C@H]1OC(=O)[C@@](C)(F)C(=O)[C@H](C)[C@@H](O[C@@H]2O[C@H](C)C[C@H](N(C)C)[C@H]2O)[C@](C)(OC/C=C/c2ccc3c(c2)c(=O)c(C(N)=O)cn3C2CC2)C[C@@H](C)/C(=N\OC)[C@H](C)[C@H]2OC(=O)O[C@@]21C
MIC [1]: 0.25 µg/mL
MIC [2]: ≤ 0.008 µg/mL
MBC [3]: ≤ 0.008 µg/mL
MIC [4]: 16 µg/mL
MIC [5]: ≤ 0.008 µg/mL
MIC [6]: 0.5 µg/mL
MBC [7]: 0.5 µg/mL (≈ 0.548 µM)
Selectivity ratio [8]: 1
MBC [9]: > 0.062 µg/mL
Selectivity ratio [10]: >8
MBC [11]: 32 µg/mL (≈ 35 µM)
Selectivity ratio [12]: 2
MIC [13]: ≤ 0.002 µg/mL
MBC [14]: > 0.016 µg/mL
Selectivity ratio [15]: >8
MBC [16]: > 2 µg/mL
Selectivity ratio [17]: >8
MIC [18]: > 256 µg/mL
MIC [20]: 0.016 µg/mL
MBC [21]: > 0.125 µg/mL
Selectivity ratio [22]: >8
MIC [23]: 0.062 µg/mL
MBC [24]: 0.125 µg/mL (≈ 0.137 µM)
Selectivity ratio [25]: 2
MIC [26]: 0.5 µg/mL
MBC [27]: 4 µg/mL (≈ 4.38 µM)
Selectivity ratio [28]: 8
AUC(0-inf) ([29]; Sprague-Dawley): 4770 ng·h/mL
AUC(0-t) [30]: 4600 ng·h/mL
CL/F [40]: 80.8 mL/min/kg
half-life [31]: 4.34 h
MRT [32]: 8.32 h
Tmax [33]: 6.67 h
Cmax [34]: 369 ng/mL
IC50 [35]: 14.9 µM
Ratio [36]: 2.5 to 3.6
Ratio [37]: 2.3 to 2.6
